Experimental findings from ChEMBL document CHEMBL5252516, “Linker Modification Strategies To Control the Prostate-Specific Membrane Antigen (PSMA)-Targeting and Pharmacokinetic Properties of DOTA-Conjugated PSMA Inhibitors” (J Med Chem, 2016) are described below.

The nature of data set [1]: Drug uptake in iv dosed BALB/c athymic nude mouse muscle xenografted with human LNCaP cells treated with 68Ga-labeled compound measured after 1 hr by microPET imaging analysis. The data set is classed as ADME, organism-based. As to conditions: in vivo; call rule not given here. In outline: (§1)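 Male BALB/c nu/nu mice, 6–8 weeks old, with subcutaneous LNCaP xenografts (6 × 10^6 cells in 50% Matrigel, right trunk) of about 1 cm. Tail-vein injection of 68Ga-labelled compound (~30 MBq, 0.5 nmol) under sevoflurane. Dynamic µPET: 60 min emission scan, then 100–120 min scan. SUVmean for tumor, muscle and kidney at 1 h; tumor/muscle ratio. One animal per compound.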
On the technique in general: Xenograft models place foreign cells or tissue in a host animal.

The nature of data set [2]: Distribution coefficient, logD of the compound at pH 7.4 in n-octanol/0.1 M HEPES by shake flask method. The data set is classed as physicochemical. In outline: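 Radiolabelled compound shaken to equilibrium in n-octanol / 0.1 M HEPES pH 7.4. Aliquots of both phases gamma-counted and logD calculated from the phase ratio. Mean ± SD.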
The target of data set [3] is T1, Glutamate carboxypeptidase 2 (Homo sapiens, UniProt Q04609). Kind of data set: Inhibition of PSMA in human LNCaP cells assessed as specific internalization per 10^6 cells using 177Lu-labeled compound after 45 mins by gamma counting analysis. The format is cell-based. In outline: (§2)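 LNCaP cells (10^5/well) seeded on poly-L-lysine 24 h before. Incubated 45 min at 37 °C with 32 nM 177Lu-labelled compound (25 GBq/µmol) in Opti-MEM, with or without 500 µM 2-PMPA as blocker. Four ice-cold PBS washes, surface fraction stripped with 50 mM glycine pH 2.8, internalized fraction released by 0.3 M NaOH lysis. Both fractions gamma-counted, specific values given as %IA/10^6 cells. Triplicate.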
Target sequence in this assay (Q04609 whole entry, looked up): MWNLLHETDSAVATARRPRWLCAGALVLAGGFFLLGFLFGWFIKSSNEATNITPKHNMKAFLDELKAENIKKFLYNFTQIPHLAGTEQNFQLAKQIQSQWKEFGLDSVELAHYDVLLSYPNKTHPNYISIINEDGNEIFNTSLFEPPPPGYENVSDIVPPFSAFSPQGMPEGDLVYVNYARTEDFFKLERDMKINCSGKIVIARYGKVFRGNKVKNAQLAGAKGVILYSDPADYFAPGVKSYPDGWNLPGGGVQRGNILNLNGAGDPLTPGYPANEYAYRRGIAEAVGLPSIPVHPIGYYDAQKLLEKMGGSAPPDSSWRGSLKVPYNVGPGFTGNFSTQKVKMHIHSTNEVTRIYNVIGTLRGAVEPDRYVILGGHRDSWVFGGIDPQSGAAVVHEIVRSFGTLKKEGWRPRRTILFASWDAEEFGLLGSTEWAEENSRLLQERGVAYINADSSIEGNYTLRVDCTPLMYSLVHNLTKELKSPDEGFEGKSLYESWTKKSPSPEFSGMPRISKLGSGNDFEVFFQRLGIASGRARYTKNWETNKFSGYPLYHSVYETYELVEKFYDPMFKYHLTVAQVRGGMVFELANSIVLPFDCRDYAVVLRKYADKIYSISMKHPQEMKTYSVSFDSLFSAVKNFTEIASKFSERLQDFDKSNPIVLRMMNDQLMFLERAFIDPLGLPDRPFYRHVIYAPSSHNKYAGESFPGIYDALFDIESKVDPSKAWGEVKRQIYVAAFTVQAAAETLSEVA

Data set [4] can be described thus: Drug uptake in iv dosed BALB/c athymic nude mouse tumor xenografted with human LNCaP cells treated with 68Ga-labeled compound measured after 1 hr by microPET imaging analysis. The format is ADME, organism-based. As to conditions: in vivo. In outline:
as §1

In data set [5] the target is T1, Glutamate carboxypeptidase 2. In words: Binding affinity to PSMA in human LNCaP cells after 45 mins in presence of 68Ga-labeled PSMA-10 by gamma counting assay. The data set is classed as cell-based.
Target sequence in this assay (Q04609 whole entry): as the sequence (Q04609 whole entry, looked up) above
A short description of data set [6]: Ratio of drug uptake in tumor to muscle in iv dosed BALB/c athymic nude mouse xenografted with human LNCaP cells treated with 68Ga-labeled compound measured after 1 hr by microPET imaging analysis. The format is ADME, organism-based. As to conditions: in vivo. In outline: as §1
A short description of data set [7]: Drug uptake in iv dosed BALB/c athymic nude mouse kidney xenografted with human LNCaP cells treated with 68Ga-labeled compound measured after 1 hr by microPET imaging analysis. Conditions: in vivo. The data set is classed as ADME, organism-based. In outline:
as §1

A short description of data set [8]: Drug uptake in iv dosed BALB/c athymic nude mouse tumor xenografted with human LNCaP cells treated with 68Ga-labeled compound measured upto 120 mins by microPET imaging analysis. The format is ADME, organism-based. As to conditions: in vivo, 2 h. In outline:
as §1

Data set [9] in a line: Retention time of the compound by HPLC. The format is physicochemical.
The target of data set [10] is T1, Glutamate carboxypeptidase 2. Kind of data set: Inhibition of PSMA in human LNCaP cells assessed as cell surface binding per 10^6 cells using 177Lu-labeled compound after 45 mins by gamma counting analysis. The format is cell-based. In outline:
as §2
Target sequence in this assay (Q04609 whole entry, looked up): as above

By logD is commonly meant the decadic logarithm of the distribution of all forms, ionised or not, between an organic phase and buffer at a given pH. Low readings indicate lower lipophilicity, high ones higher lipophilicity. Usually Ki stands for the dissociation constant of the complex between target and ligand, obtained from inhibition or displacement.

For `O=C(O)CC[C@H](NC(=O)N[C@@H](CCCCNC(=O)[C@H]1CC[C@H](CNC(=O)[C@H](Cc2ccc3ccccc3c2)NC(=O)CN2CCN(CC(=O)O)CCN(CC(=O)O)CCN(CC(=O)O)CC2)CC1)C(=O)O)C(=O)O`, the SUV in [1] is listed as 0.11; in data set [4], 0.39; in [7], 3.62. The logD in data set [2] is -1.44. Besides, the specific internalization (% of added activity per 10^6 cells) in [3] came out at 0.13%. The Ki in [5] is 17.7 nM. In data set [6], the Ratio amounted to 3.5. Further, in data set [8], the Drug uptake entry is recorded as “Not Active”. In [9], this compound registered a Retention_time of 2.48 min. In [10], the specific cell surface binding (% of applied activity per 10^6 cells) was found to be 1.09%.

As to `O=C(O)CC[C@H](NC(=O)N[C@@H](CCCCNC(=O)[C@H](Cc1ccc2ccccc2c1)NC(=O)CN1CCN(CC(=O)O)CCN(CC(=O)O)CCN(CC(=O)O)CC1)C(=O)O)C(=O)O`, the SUV in data set [1] came out at 0.2; in [4] it was 0.31; in [7], 4.79. Further, the logD in [2] is -2.03. Besides, in data set [3], the specific internalization (% of added activity per 10^6 cells) turned out to be 1.77%. For the same compound, the Ki in data set [5] was 28.6 nM. The Ratio in [6] was 1.6. In data set [9], the Retention_time was 2.71 min. Besides, the specific cell surface binding (% of applied activity per 10^6 cells) in data set [10] is 1.68%.

Turning to `O=C(O)CC[C@H](NC(=O)N[C@@H](CCCCNC(=O)c1ccc(CNC(=O)c2ccc(CNC(=O)c3ccc(CNC(=O)c4ccc(CNC(=O)CN5CCN(CC(=O)O)CCN(CC(=O)O)CCN(CC(=O)O)CC5)cc4)cc3)cc2)cc1)C(=O)O)C(=O)O`, the SUV in data set [1] turned out to be 0.25; in data set [4], 0.52; in data set [7], 2.21. The compound also had a logD in data set [2] of -2.12. In addition, in [3], the specific internalization (% of added activity per 10^6 cells) stood at 6.86%. Further, the Ki in data set [5] came to 6.19 nM. For the same compound, in data set [6], the Ratio is listed as 2.1. Also, the Drug uptake entry in data set [8] is listed as “Active”. The Retention_time in [9] is recorded as 2.44 min. For the same compound, in data set [10], the specific cell surface binding (% of applied activity per 10^6 cells) amounted to 25.2%.

`O=C(O)CC[C@H](NC(=O)N[C@@H](CCCCNC(=O)[C@H]1CC[C@H](CNC(=O)[C@H]2CC[C@H](CNC(=O)[C@H]3CC[C@H](CNC(=O)CN4CCN(CC(=O)O)CCN(CC(=O)O)CCN(CC(=O)O)CC4)CC3)CC2)CC1)C(=O)O)C(=O)O`: the SUV was determined as 0.21 in data set [1], 0.18 in data set [4] and 2.91 in data set [7]. Further, in data set [2], the logD was -1.98. The specific internalization (% of added activity per 10^6 cells) in data set [3] worked out at 0.03%. Besides, the Ki in data set [5] was determined as 19.4 nM. Also, in data set [6], the Ratio is on record as 0.9. The Drug uptake entry in [8] is “Not Active”. This compound came in with a Retention_time in data set [9] of 2.28 min. In addition, in [10], the specific cell surface binding (% of applied activity per 10^6 cells) was determined as 0.23%.

Regarding `O=C(O)CC[C@H](NC(=O)N[C@@H](CCCCNC(=O)[C@@H](Cc1ccc2ccccc2c1)NC(=O)[C@H]1CC[C@H](CNC(=O)CN2CCN(CC(=O)O)CCN(CC(=O)O)CCN(CC(=O)O)CC2)CC1)C(=O)O)C(=O)O`, the SUV was found to be 0.27 in data set [1], 0.69 in [4] and 3.98 in data set [7]. This compound also showed a logD in data set [2] of -2.02. Moreover, in data set [3], the specific internalization (% of added activity per 10^6 cells) is 7.18%. In [5], the Ki amounted to 8.86 nM. Besides, the Drug uptake entry in data set [8] is “Active”. Further, in data set [9], the Retention_time is 2.56 min. Besides, the specific cell surface binding (% of applied activity per 10^6 cells) in data set [10] stood at 12.2%.

As for `O=C(O)CCc1ccc(O)c(CN(CCN(CC(=O)O)Cc2cc(CCC(=O)NCCCCCC(=O)NCCCC[C@H](NC(=O)N[C@@H](CCC(=O)O)C(=O)O)C(=O)O)ccc2O)CC(=O)O)c1` [GOZETOTIDE], the logD in data set [2] is -1.71. The specific internalization (% of added activity per 10^6 cells) in data set [3] stood at 9.47%. For the same compound, the Ki in data set [5] stood at 12 nM. In addition, the Ratio in data set [6] came to 4.9. In data set [9], this compound registered a Retention_time of 1.69 min. Besides, the specific cell surface binding (% of applied activity per 10^6 cells) in data set [10] was found to be 10.6%.

For the compound `O=C(O)CC[C@H](NC(=O)N[C@@H](CCCCNC(=O)c1ccc(CNC(=O)[C@H](Cc2ccc3ccccc3c2)NC(=O)[C@H]2CC[C@H](CNC(=O)CN3CCN(CC(=O)O)CCN(CC(=O)O)CCN(CC(=O)O)CC3)CC2)cc1)C(=O)O)C(=O)O`, the SUV entry in data set [1], in data set [4] and in data set [7] was “Not Determined(Unstable)” in each case. In addition, the Ratio entry in data set [6] is recorded as “Not Determined(Unstable)”. In data set [9], the Retention_time was determined as 2.7 min.

With `O=C(O)CC[C@H](NC(=O)N[C@@H](CCCCNC(=O)c1ccc(CNC(=O)c2ccc(CNC(=O)CN3CCN(CC(=O)O)CCN(CC(=O)O)CCN(CC(=O)O)CC3)cc2)cc1)C(=O)O)C(=O)O`, the SUV in data set [1] was found to be 0.1; in [4] it was 0.56; in [7] it was 3.16. The compound also had a log distribution coefficient (logD) in [2] of -1.94. Also, the specific internalization (% of added activity per 10^6 cells) in data set [3] worked out at 3.66%. Also, the Ki in data set [5] was determined as 7.51 nM. In addition, the Ratio in data set [6] worked out at 5.6. Besides, the Drug uptake result in [8] is reported as “Active”. Further, the Retention_time in [9] is given as 1.78 min. The specific cell surface binding (% of applied activity per 10^6 cells) in data set [10] was 14.3%.

As for `O=C(O)CC[C@H](NC(=O)N[C@@H](CCCCNC(=O)c1ccc(CNC(=O)CN2CCN(CC(=O)O)CCN(CC(=O)O)CCN(CC(=O)O)CC2)cc1)C(=O)O)C(=O)O`, the SUV is given as 0.13 in [1], 0.28 in [4] and 2.68 in data set [7]. This compound gave a logD in [2] of -1.99. Also, the specific internalization (% of added activity per 10^6 cells) in [3] amounted to 5.11%. Also, in [5], the Ki came out at 1.97 nM. For the same compound, in data set [6], the Ratio turned out to be 2.2. Besides, the Drug uptake result in data set [8] was “Active”. In data set [9], the Retention_time came out at 1.56 min. Further, in data set [10], the specific cell surface binding (% of applied activity per 10^6 cells) worked out at 8.54%.

Regarding `O=C(O)CC[C@H](NC(=O)N[C@@H](CCCCNC(=O)[C@H]1CC[C@H](CNC(=O)CN2CCN(CC(=O)O)CCN(CC(=O)O)CCN(CC(=O)O)CC2)CC1)C(=O)O)C(=O)O`, the values for the SUV in data set [1], in data set [4] and in data set [7] were 0.15, 0.23 and 6.86, respectively. For the same compound, the logD in data set [2] is -0.91. Besides, in data set [3], the specific internalization (% of added activity per 10^6 cells) was 1.24%. The Ki in data set [5] stood at 9.33 nM. For the same compound, the Ratio in data set [6] is given as 1.5. Further, the Drug uptake entry in data set [8] was “Not Active”. Also, the Retention_time in data set [9] is reported as 1.81 min. Moreover, the specific cell surface binding (% of applied activity per 10^6 cells) in [10] stood at 4.14%.

For the compound `O=C(O)CC[C@H](NC(=O)N[C@@H](CCCCNC(=O)[C@H](Cc1ccc2ccccc2c1)NC(=O)CCCCCNC(=O)CN1CCN(CC(=O)O)CCN(CC(=O)O)CCN(CC(=O)O)CC1)C(=O)O)C(=O)O`, the figures for the SUV in data set [1], in [4] and in [7] were 0.07, 0.14 and 2.26, respectively. In data set [2], the logD is -1.88. Moreover, in data set [3], the specific internalization (% of added activity per 10^6 cells) is 2.99%. Moreover, the Ki in data set [5] turned out to be 6.31 nM. The Ratio in data set [6] is reported as 2. Further, the Retention_time in [9] is 2.58 min. Further, the specific cell surface binding (% of applied activity per 10^6 cells) in [10] was found to be 9.07%.
